This note sets out measurements from ChEMBL document CHEMBL1833877, “Antinociceptive properties of bergenin” (J Nat Prod, 2011).

Data set [1] deals with Mus musculus. Kind of data set: Antinociceptive activity against formalin-induced pain in mouse assessed as paw licking during late phase (10 to 60 mins) at 10 mg/kg, ip administered 40 mins before formalin challenge. In kind it is functional, organism-based. Also noted: dose 10 mg/kg. The procedure, abridged: (§1)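 Mice were acclimated 30 min in an observation chamber, then given 20 μL of 2.5% formalin sc into the dorsal hind paw. Dosing was ip (2% DMSO/saline vehicle) 40 min beforehand. Time spent licking the injected paw was scored over 0–10 min and 10–60 min. n = 6/group, means ± SEM, ANOVA with Tukey.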

Data set [2] has as its system Mus musculus. As to the kind of experiment: Antinociceptive activity in mouse assessed as inhibition of acetic acid-induced abdominal constrictions at 10 mg/kg, ip administered 40 mins before acetic acid challenge measured for 30 mins. It is filed as functional, organism-based. The arrangement: dose 10 mg/kg. The following applies: Abdomen. The gist of the method:
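Dosing was ip in 2% DMSO/saline 40 min before ip acetic acid (0.8% v/v, 10 mL/kg). Writhes (abdominal contraction with hind-limb stretching) were counted over 0–30 min. n = 6 mice/group, means ± SEM, ANOVA with Tukey.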

Data set [3] concerns Mus musculus. Kind of data set: Antinociceptive activity against formalin-induced pain in mouse assessed as paw licking during early phase (0 to 10 mins) at 10 mg/kg, ip administered 40 mins before formalin challenge. In kind it is functional, organism-based. Also noted: dose 10 mg/kg. The procedure, abridged: as §1
The test system of data set [4] is Mus musculus. As to the kind of experiment: Antinociceptive activity against Freund's complete adjuvant-induced paw inflammation in mouse assessed as reduction in paw edema at 2 mg/kg, ip administered 40 mins before CFA challenge measured after 6 hrs. It is filed as functional, organism-based. Also noted: dose 2 mg/kg. The gist of the method:
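CFA (20 μL, 1 mg/mL heat-killed M. tuberculosis) was injected sc into the right hind plantar surface. Treatment was ip in 2% DMSO/saline 40 min before. Paw volume was read by plethysmometer before and after CFA, and edema taken as the volume difference (mm3/paw). n = 6 mice/group, means ± SEM, two-way ANOVA with Bonferroni.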

In data set [5] the test system is Mus musculus. As to the kind of experiment: Inhibition of TNF-alpha production in Freund's complete adjuvant-induced mouse at 2 mg/kg, ip administered 40 mins before CFA challenge measured after 2 hrs by ELISA. It is filed as functional, organism-based. Also noted: dose 2 mg/kg. The procedure, abridged: (§2)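 CFA was given intraplantar, with ip dosing (2% DMSO/saline vehicle) 40 min earlier. At 2 h, paw skin was taken under terminal halothane anesthesia. Tissue was extracted (100 mg/mL PBS with 0.4 M NaCl, 0.05% Tween 20 and protease inhibitors) and centrifuged at 3000g for 10 min. Supernatant was assayed by mouse ELISA, in pg/mL. n = 6/group.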
(In general: An ELISA detects its analyte on a solid surface through an enzyme-linked reagent.)

The subject of data set [6] is Mus musculus. Kind of data set: Inhibition of IL1-beta production in Freund's complete adjuvant-induced mouse at 2 mg/kg, ip administered 40 mins before CFA challenge measured after 2 hrs by ELISA. In kind it is functional, organism-based. The arrangement: dose 2 mg/kg. The procedure, abridged:
as §2

The subject of data set [7] is Mus musculus. As to the kind of experiment: Neurotoxicity in mouse assessed as effect on motor coordination at 10 mg/kg, ip after 40 mins by open field test. In kind it is toxicity, organism-based. The arrangement: dose 10 mg/kg, route intraperitoneal. The following applies: in vivo. The gist of the method: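 Male mice were dosed ip (vehicle 2% DMSO in saline). 40 min later each was placed alone in a 40 × 60 × 50 cm wooden box with the floor divided into 12 squares. Squares crossed with all four paws were counted over 3 min. n = 6 mice per group, means ± SEM, one-way ANOVA with Tukey's test.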

In data set [8] the test system is Mus musculus. Kind of data set: Neurotoxicity in mouse assessed as effect on motor coordination by measuring reduced latency at 10 mg/kg, ip after 40 mins by rotarod test. In kind it is toxicity, organism-based. Also noted: dose 10 mg/kg, route intraperitoneal. Conditions: in vivo. The gist of the method: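 Rotarod: a 3 cm bar split into five compartments, turning at a constant 5 rpm. Male mice were placed on the rod 40 min after ip dosing (vehicle 2% DMSO in saline), and time on the rod was recorded up to 120 s. Result is mean time per group; n = 6, one-way ANOVA with Tukey's test.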
(Falling from the rotarod earlier than controls is read as motor impairment.)

Structures are written as SMILES. Active and inactive are the calls of the source. No cut-off for these calls is given here.

For the molecule `COc1ccc2c(c1)c(CC(=O)O)c(C)n2C(=O)c1ccc(Cl)cc1`, the outcome in the data set with Mus musculus [1], with Mus musculus [2] and in the data set with Mus musculus [3] was Active.
In the case of `C[C@@H]1C[C@H]2[C@@H]3CCC4=CC(=O)C=C[C@]4(C)[C@@]3(F)[C@@H](O)C[C@]2(C)[C@@]1(O)C(=O)CO`, in the data set with Mus musculus [4], the result was inactive. Besides, the inhibition entry in the data set with Mus musculus [5] and in the data set with Mus musculus [6] was “Active” in each case.
`CN1C(=O)CN=C(c2ccccc2)c2cc(Cl)ccc21` [DIAZEPAM]: the Activity entry in the data set on Mus musculus [7] and in the data set with Mus musculus [8] was “Toxic” in each case.
